The source of these data is ChEMBL document CHEMBL1137156, “Novel substituted 4-phenyl-[1,3]dioxanes: potent and selective orexin receptor 2 (OX(2)R) antagonists” (Bioorg Med Chem Lett, 2004).

In one experiment the target is T1, Orexin receptor type 2 (Homo sapiens, UniProt O43614).
T1 sequence (O43614 whole entry): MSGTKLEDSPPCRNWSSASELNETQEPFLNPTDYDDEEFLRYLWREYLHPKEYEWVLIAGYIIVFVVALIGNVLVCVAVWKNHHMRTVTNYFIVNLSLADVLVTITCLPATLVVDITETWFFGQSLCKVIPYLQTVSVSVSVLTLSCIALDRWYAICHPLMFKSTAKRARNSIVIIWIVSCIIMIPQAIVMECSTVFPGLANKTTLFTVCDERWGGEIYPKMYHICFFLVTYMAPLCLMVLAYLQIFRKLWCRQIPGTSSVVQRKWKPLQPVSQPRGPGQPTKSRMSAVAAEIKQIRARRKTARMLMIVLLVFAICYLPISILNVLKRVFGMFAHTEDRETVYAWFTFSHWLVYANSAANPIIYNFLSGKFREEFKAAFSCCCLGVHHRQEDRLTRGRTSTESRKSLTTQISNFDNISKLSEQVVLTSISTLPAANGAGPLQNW
The experiment can be described thus: Binding affinity towards human orexin receptor type 2 was determined using [125I]-Orexin A as radio ligand.

The target of experiment [1] is T2, Orexin/Hypocretin receptor type 1 (Homo sapiens, UniProt O43613).
T2 sequence (O43613 whole entry): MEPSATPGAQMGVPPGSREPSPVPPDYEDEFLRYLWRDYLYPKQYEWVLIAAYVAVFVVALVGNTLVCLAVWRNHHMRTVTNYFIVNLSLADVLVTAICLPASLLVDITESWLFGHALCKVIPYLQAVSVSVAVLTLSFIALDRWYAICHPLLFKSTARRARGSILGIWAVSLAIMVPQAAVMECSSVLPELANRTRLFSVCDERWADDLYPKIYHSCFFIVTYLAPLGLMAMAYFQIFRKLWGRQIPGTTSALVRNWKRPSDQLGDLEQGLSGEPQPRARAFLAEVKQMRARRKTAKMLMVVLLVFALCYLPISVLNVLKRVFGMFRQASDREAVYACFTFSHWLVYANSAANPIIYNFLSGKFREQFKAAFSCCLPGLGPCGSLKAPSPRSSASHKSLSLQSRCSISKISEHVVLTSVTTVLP
The experiment can be described thus: Binding affinity towards human orexin receptor type 1 was determined using [125I]-Orexin A as radio ligand. In a few lines:
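Clonal CHO-K1 cells expressing the orexin receptor, grown adherent on poly-D-lysine-coated plates. Binding in Dulbecco's PBS with 0.1% w/v BSA, 10⁵ cpm ¹²⁵I-orexin A (2200 Ci/mmol) plus test compound, 90-120 min at room temperature. Wells washed with iced buffer, then scintillation counted. Ki with 95% confidence intervals from N = 3 assays.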

Experiment [2] concerns the target T3, Orexin receptor type 2 (Homo sapiens) (UniProt O43614).
T3 sequence (whole entry): T1 sequence (O43614 whole entry)
The experiment can be described thus: Antagonistic activity towards intracellular calcium levels in cells expressing Orexin receptor type 2. It counts as functional, cell-based. In a few lines:
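Fluo-3 AM-loaded cells expressing OX2R, intracellular Ca⁺⁺ fluorescence. […] For compounds with OX2R pKi above 6.3, pKB came from the orexin B EC50 and IC50s from antagonist dilutions, all on one 96-well plate.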
For orientation: A change in cytosolic calcium serves as a functional read-out for many receptors and channels.

The species entered for a further experiment is Homo sapiens. The experiment in a line: Selectivity of Orexin type 2 receptor over Orexin type 1 receptor.

Usually Ki stands for a dissociation constant, usually derived from enzyme kinetics or from competition with a known ligand. A word on the pKb: it is the negative decadic logarithm of the Kb, by convention in mol/L. As to `CC1(C)OC[C@H](NC(=O)Nc2ccccc2I)[C@H](c2ccccc2)O1`, the Ki on Orexin receptor type 2 is 79.4 nM; in experiment [1], > 5.01 µM. Also, in experiment [2], the pKb stood at 6.5. Further, the Selectivity in the experiment listed under Homo sapiens is > 70.
`CC1(C)OC[C@H](NC(=O)Nc2ccccc2-c2ccccc2Cl)[C@H](c2ccccc2)O1`: the Ki on Orexin receptor type 2 was 25.1 nM; in experiment [1], 0.126 µM. In the experiment listed under Homo sapiens, the Selectivity was 5.
Turning to `CC1(C)OC[C@H](NC(=O)Nc2ccc(Cl)cc2Cl)[C@H](c2ccccc2)O1`, the Ki is 20 nM at Orexin receptor type 2 and 2.51 µM in experiment [1]. Besides, the pKb in experiment [2] worked out at 7. Moreover, the Selectivity in the experiment filed under Homo sapiens was found to be 100.
Regarding `CC1(C)OC[C@H](NC(=O)Nc2ccc(Br)cc2)[C@H](c2ccccc2)O1`, the figures for the Ki (on Orexin receptor type 2; in experiment [1]) were 251 nM and > 10 µM, respectively. Besides, in the experiment filed under Homo sapiens, the Selectivity was > 40.
Taken in the same sequence, the figures for `CC1(C)OC[C@H](/N=C(\S)Nc2ccc(Cl)cc2Cl)[C@H](c2ccccc2)O1` were 200 nM, > 10 µM and > 50.
Take `Cc1ccc(Cl)c(NC(=O)N[C@H]2COC(C)(C)O[C@H]2c2ccccc2)c1`: the Ki at Orexin receptor type 2 was 63.1 nM; in experiment [1], > 5.01 µM. In the experiment filed under Homo sapiens, the Selectivity was > 80.
The matching figures for `CC1(C)OC[C@H](NC(=O)Nc2ccccc2-c2cccc(Cl)c2)[C@H](c2ccccc2)O1`: 79.4 nM, 0.501 µM and 6.
Taken in the same sequence, the figures for `CC1(C)OC[C@H](NC(=O)c2ccc(Cl)cc2Cl)[C@H](c2ccccc2)O1` were 200 nM, > 10 µM and > 50.
Taken in the same sequence, the figures for `CC1(C)OC[C@H](NC(=O)Nc2ccc(Br)cc2Cl)[C@H](c2ccccc2)O1` were 6.31 nM, > 5.01 µM and > 900.
In the case of `COc1ccccc1NC(=O)N[C@H]1COC(C)(C)O[C@H]1c1ccccc1`, the results for the Ki (on Orexin receptor type 2; in experiment [1]) were 2510 nM and > 10 µM, respectively. Besides, the Selectivity in the experiment listed under Homo sapiens was > 4.
Take `CC1(C)OC[C@H](NC(=O)Nc2ccc(Br)cc2Br)[C@H](c2ccccc2)O1`: the Ki was 5.01 nM at Orexin receptor type 2 and 3.16 µM in experiment [1]. Moreover, the pKb in experiment [2] was 7.9. This compound registered a Selectivity in the experiment listed under Homo sapiens of 600.
Take `CC1(C)OC[C@H](NC(=O)Nc2ccccc2)[C@H](c2ccccc2)O1`: the values for the Ki (at Orexin receptor type 2; in experiment [1]) were 501 nM and > 10 µM, respectively. Further, the Selectivity in the experiment listed under Homo sapiens is > 20.
Taken in the same sequence, the figures for `CC1(C)OC[C@H](NC(=O)Nc2c(Cl)cccc2Cl)[C@H](c2ccccc2)O1` were > 5010 nM, > 10 µM and > 2.
As to `CC1(C)OC[C@H](NC(=O)Nc2ccccc2-c2ccccc2)[C@H](c2ccccc2)O1`, the figures for the inhibition constant Ki (at Orexin receptor type 2; in experiment [1]) were 100 nM and 0.501 µM, respectively. In addition, the Selectivity in the experiment listed under Homo sapiens worked out at 4.
The matching figures for `CC1(C)OC[C@H](/N=C(\S)Nc2ccccc2Br)[C@H](c2ccccc2)O1`: 398 nM, > 10 µM and > 30.
The matching figures for `CC1(C)OC[C@H](NC(=O)Nc2ccccc2-c2cccnc2)[C@H](c2ccccc2)O1`: 316 nM, > 5.01 µM and > 20.
Taken in the same sequence, the figures for `CC1(C)OC[C@H](NC(=O)Nc2cccc(Br)c2)[C@H](c2ccccc2)O1` were 1000 nM, > 10 µM and > 9.
As for `CC1(C)OC[C@H](NC(=O)Nc2ccccc2-c2cccs2)[C@H](c2ccccc2)O1`, the Ki at Orexin receptor type 2 is 50.1 nM; in experiment [1], 1 µM. The same compound came in with a Selectivity in the experiment listed under Homo sapiens of 20.
Taken in the same sequence, the figures for `CC1(C)OC[C@H](NC(=O)Cc2ccccc2Br)[C@H](c2ccccc2)O1` were 1580 nM, > 10 µM and > 7.
Consider `CC1(C)OC[C@H](NC(=O)Nc2ccccc2Cl)[C@H](c2ccccc2)O1`, for which the inhibition constant (Ki) at Orexin receptor type 2 was 79.4 nM; in experiment [1], > 10 µM. Moreover, in experiment [2], the negative logarithm of the Kb (pKb) was found to be 6. In the experiment listed under Homo sapiens, the Selectivity was > 100.
On to `CC1(C)OC[C@H](NC(=O)Nc2ccccc2-c2ccsc2)[C@H](c2ccccc2)O1`, for which the values for the Ki (on Orexin receptor type 2; in experiment [1]) were 79.4 nM and 2 µM, respectively. This compound returned a Selectivity in the experiment listed under Homo sapiens of 30.
Regarding `CC1(C)OC[C@H](NC(=O)Nc2ccccc2Br)[C@H](c2ccccc2)O1`, the Ki in experiment [1] is 2 µM. The pKb in experiment [2] turned out to be 6.3.
As for `Cc1ccc(NC(=O)N[C@H]2COC(C)(C)O[C@H]2c2ccccc2)c(C)c1`, the Ki at Orexin receptor type 2 was 126 nM; in experiment [1], > 10 µM. Also, the Selectivity in the experiment filed under Homo sapiens is > 70.
Taken in the same sequence, the figures for `Cc1cc(Br)ccc1NC(=O)N[C@H]1COC(C)(C)O[C@H]1c1ccccc1` were 39.8 nM, > 10 µM and 200.
The matching figures for `CC(C)c1ccccc1NC(=O)N[C@H]1COC(C)(C)O[C@H]1c1ccccc1`: 2510 nM, > 10 µM and > 4.
Turning to `CC1(C)OC[C@H](NC(=O)Nc2ccccc2F)[C@H](c2ccccc2)O1`, the Ki was 398 nM at Orexin receptor type 2 and > 10 µM in experiment [1]. Moreover, in the experiment listed under Homo sapiens, the Selectivity is > 20.
The matching figures for `CC1(C)OC[C@H](NC(=O)Nc2cc(Cl)ccc2Cl)[C@H](c2ccccc2)O1`: 63.1 nM, > 5.01 µM and > 80.
Taken in the same sequence, the figures for `CC1(C)OC[C@H](NC(=O)Oc2ccccc2Cl)[C@H](c2ccccc2)O1` were 1580 nM, > 10 µM and > 6.
Taken in the same sequence, the figures for `CC1(C)OC[C@H](NC(=O)Nc2ccccc2C(F)(F)F)[C@H](c2ccccc2)O1` were 100 nM, > 10 µM and > 100.
Turning to `Cc1ccc(/N=C(\NC#N)N[C@H]2COC(C)(C)O[C@H]2c2ccccc2)c(Br)c1`, the Ki at Orexin receptor type 2 is 1260 nM; in experiment [1] it was > 10 µM. For the same compound, the Selectivity in the experiment filed under Homo sapiens is > 8.
